Screening data as filed in PubChem.
HER2 expr 66K – Her2 kinase expression inhibition; P04626; 65,000 compounds, 0.69% hits; SKBR-3 HER2 protein level, AlphaScreen, 18-24 h; hits give low values; HER2 level % of control, % at 10 µM; AID 645;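 active = HER2 level under 5% of the carrier-only control; inconclusive = no clear call, values can overlap the other calls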;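 also: lower value means stronger loss of Her2 protein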
M1 ag – M1 muscarinic receptor agonism; 64,000 compounds, 3% hits; B-score at 10 µM; CHO-M1 cells, Fluo-4 calcium fluorescence, agonist mode; hits give high values;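 active = fluorescence rise, raw or as B-score row- and column-corrected plate score, outside the 99.7% band of its plate's samples, either direction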
HEK293 NFkB inh – inhibitors of the PMA/ionomycin-induced NF-kB reporter in HEK293 cells | HEK-293 NF-kB luciferase reporter, luminescence | inhibition, % at 3 µM | 62,000 compounds, 0.21% hits | AID 465;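 active = inhibition above the mean of all tested compounds plus 3 SD, cut at about 40% in these data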
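Material: HEK-293 cells with stable firefly luciferase reporter driven by four HIV NF-kB elements / Also added: PMA plus ionomycin mix as NF-kB-activating stimulus / Compound dosing: 3 µM once, 0.30% DMSO / Times: 1 h pretreatment, 16 h stimulation, 37 °C / Signal: luminescence / Evaluation: per-plate % inhibition versus controls / Benchmarks: DMSO and 10 µM reference inhibitor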
Cdc25B block – human M-phase inducer phosphatase 2 inhibition; P30305; recombinant Cdc25B, OMFP fluorescence Ex485/Em525; inhibition, %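 (compounds tested at 10 µM final in the well)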; 65,000 compounds, 0.1% hits; in the data active = inhibition above about 50%
MKP-1 inh – inhibitors of human MKP-1 phosphatase; P28562; recombinant MKP-1, OMFP hydrolysis fluorescence; inhibition, %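 (compounds tested at a single concentration somewhere between 10 and 100 µM)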; 65,000 compounds, 0.15% hits;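 active = inhibition above about 50%, limit read from the data; inconclusive = inhibition over screen mean plus 3 SD, below that limit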
M1 antag – blocks the rat M1 muscarinic receptor response to acetylcholine. 64,000 compounds, 3.4% hits. B-score at 10 µM. CHO-M1 cells, Fluo-4 calcium, ACh EC80 antagonist mode; hits give low values. P08482;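 active = calcium fluorescence response, raw or row-and-column corrected B-score, differing from the plate sample mean either way at a set confidence level, mostly lower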
Target sequence (P08482 whole entry, looked up): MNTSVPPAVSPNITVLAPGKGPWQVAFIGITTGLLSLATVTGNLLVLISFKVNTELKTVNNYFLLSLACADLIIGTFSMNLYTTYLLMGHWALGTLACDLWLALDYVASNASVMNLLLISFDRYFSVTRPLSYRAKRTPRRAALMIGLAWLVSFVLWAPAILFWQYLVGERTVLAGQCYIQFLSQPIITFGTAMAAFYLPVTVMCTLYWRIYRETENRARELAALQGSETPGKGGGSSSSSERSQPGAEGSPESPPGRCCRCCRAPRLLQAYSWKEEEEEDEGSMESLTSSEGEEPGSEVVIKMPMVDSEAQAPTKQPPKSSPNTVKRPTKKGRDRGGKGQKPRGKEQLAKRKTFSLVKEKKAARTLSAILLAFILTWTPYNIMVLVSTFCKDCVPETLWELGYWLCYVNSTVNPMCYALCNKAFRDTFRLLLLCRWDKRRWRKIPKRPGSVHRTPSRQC
M1 ag confirm – confirmation of rat M1 muscarinic receptor agonists; CHO-M1 cells, Fluo-4 calcium fluorescence, agonist mode; actives lie on both sides; fluorescence change (max-min) at 10 µM; shares compounds with M1 ag; 1,700 compounds, 19% hits;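 active = fluorescence change differs from the solvent-only DMSO control mean at a set confidence level in both duplicate runs; inconclusive = differs from solvent-only control mean in just one of two runs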;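 also: an EC20 dose of acetylcholine follows compound addition during the same imaging run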
M4 agonist ctr – rat M4 muscarinic agonism, M1 counter-screen | shares compounds with M1 ag | CHO M4/Gqi5 cells, Fluo-4 calcium fluorescence, agonist mode; actives lie on both sides | fluorescence change (max-min) at 10 µM | 1,700 compounds, 9% hits | AID 1741;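 active = fluorescence change differing from the plate's solvent-only control wells at 99.7% confidence in both duplicates, whether higher or lower; inconclusive = differs from solvent controls in only one of two duplicates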
Each line names hits and unclear results; the compound was inactive in the other large screens (follow-up assays come after a bar, where shown). Only some compounds are listed: those with a hit (about 6.8% of all), similar ones and a draw of the others.

CCOc1ccccc1N1CCN(Cc2cccc(OC)c2OC)CC1	none
CC(C)Sc1nc(N)c2c3c(sc2n1)CN(C)CC3	none
NS(=O)(=O)c1ccc(CCNc2ncnc3sccc23)cc1	M1 ag 3.1 | M1 ag confirm inactive | M4 agonist ctr inactive
COc1ccc(CCn2c(-c3ccco3)nc3nc4ccccc4nc32)cc1	M1 ag 3.5 | M1 ag confirm inactive | M4 agonist ctr inactive
CN(C)S(=O)(=O)NCc1ccc2c(c1)OCO2	none
O=C(NCCN1CCOCC1)c1ccc2c(c1)N(Cc1ccccc1)CCS2	none
CC(=O)[C@H]1[C@@H]2C(=O)N(c3cccc(Cl)c3)C(=O)[C@@H]2[C@H]2c3ccccc3C=CN21	M1 ag 6.4 (no result: HEK293 NFkB inh) | M1 ag confirm 98 | M4 agonist ctr inconclusive
Cn1c(SCC(=O)NCc2ccc3c(c2)OCO3)nc2scc(-c3cccs3)c2c1=O	none
CC(C)C(c1nnnn1Cc1ccccc1)N(Cc1ccco1)Cc1cccs1 (configuration not stated)	M1 ag 13 | M1 ag confirm inactive | M4 agonist ctr inactive
COc1ccc(-c2cc3ccccc3n2CC(O)CN2CCN(CCO)CC2)cc1 (configuration not stated)	none
COc1ccc(C(=O)CSc2nnc(COc3ccc(C#N)cc3)n2-c2ccccc2)cc1	none
O=C(CSCC(=O)N1CCCCC1)Nc1nc(-c2ccc(Cl)s2)cs1	M1 ag 4.8 | M1 ag confirm inconclusive | M4 agonist ctr inactive
CCOC(=O)C1CCCN(C2CC(=O)N(c3ccc(C)c(C)c3)C2=O)C1 (configuration not stated)	none
COc1cc(C(=O)Nc2ccc3c(c2)OCCO3)ccc1-n1cnnn1	none
O=C(Cn1nnc2ccccc21)NC1CCCCC1	none
C=CCOC(=O)C1=C(C)OC(N)=C(C#N)C1c1c(C)nn(-c2ccccc2)c1Cl (configuration not stated)	M1 ag 5.3 | M1 ag confirm inconclusive | M4 agonist ctr inactive
CN(C)c1ccc(/C=C/c2cc[n+]([O-])cc2)cc1	M1 ag 247 | M1 ag confirm 876 | M4 agonist ctr 895
O=C(Nc1ccc2c(c1)OCO2)N1CCN(c2cccc(C(F)(F)F)c2)CC1	M1 ag 2.9 | M1 ag confirm inconclusive | M4 agonist ctr inconclusive
CCn1c2ccccc2c2nnc(SCC(=O)N3CC(C)OC(C)C3)nc21 (configuration not stated)	none
COc1oc(-c2ccccc2)nc1C(F)(F)F	none
O=C(c1ccco1)[C@@H]1[C@@H]2C(=O)N(c3ccc(Br)cc3)C(=O)[C@@H]2C2c3ccccc3C=CN21 (some centres not stated)	none
Cc1cc(Nc2ccc(Br)c(C)c2)n2nc(C)nc2n1	M1 ag 4.7 | M1 ag confirm inconclusive | M4 agonist ctr inactive
CCCCCNC(=O)C(C#N)c1nc2ccccc2nc1N1CCCC1 (configuration not stated)	HER2 expr 66K -23, M1 ag 282, M1 antag -2.4 | M1 ag confirm 1609 | M4 agonist ctr 1437
Cc1nnc(C)n1/N=C/c1cc(Br)cc(Br)c1O	M1 ag 27 (no result: HEK293 NFkB inh) | M1 ag confirm 143 | M4 agonist ctr inconclusive
COC(=O)/C=c1\sc2n(c1=O)C(C)=CC(C)(C)N=2	M1 ag 5.6 | M1 ag confirm inactive | M4 agonist ctr inactive
CC1CCCN(C(=O)C2CCN(S(=O)(=O)c3cccc4cccnc34)CC2)C1 (configuration not stated)	none
COC(=O)c1cc(OC)c(OC)cc1NC(=O)C1CCC(=O)N1S(=O)(=O)c1ccc(C)cc1 (configuration not stated)	M1 ag -2 (no result: HER2 expr 66K) | M1 ag confirm inconclusive | M4 agonist ctr inactive
Cc1cccc(S(=O)(=O)c2c(N)n(/N=C/c3cccnc3)c3nc4ccccc4nc23)c1	none
COc1ccc(-c2csc(N(CCCN3CCOCC3)C(=O)c3ccco3)n2)cc1	M1 ag 8.8 | M1 ag confirm inactive | M4 agonist ctr inactive
Cc1cc(-c2cc(-c3ccc(Cl)cc3)nc(N)c2C#N)co1	none (no result: HEK293 NFkB inh)
COCCCN(C(C)=O)c1nc(-c2ccc(OC)cc2)cs1	none
O=S(=O)(c1ccccc1)N1CCC(N2CCN(c3ccccc3)CC2)CC1	none (no result: HEK293 NFkB inh)
O=C1CCCN1CCCNc1ncnc2c1cnn2-c1ccc(Cl)cc1	M1 ag 3.1 | M1 ag confirm inactive | M4 agonist ctr inactive
CCc1ccccc1N1CC(C(=O)O)CC1=O (configuration not stated)	none
COCCN1C(=O)C(CC(=O)Nc2ccc(C(C)=O)cc2)SC1=Nc1ccccc1 (configuration not stated)	M1 ag 3.9 | M1 ag confirm inconclusive | M4 agonist ctr inactive
CCCCN(CCCC)c1nc2ccccc2nc1C(C#N)C(=O)NCCCOC (configuration not stated)	M1 ag 434, M1 antag -16 (no result: HEK293 NFkB inh) | M1 ag confirm 2697 | M4 agonist ctr 2698
COc1cc2c(cc1OC)C1=C(C#N)CN(C3CCCCC3)CN1CC2	M1 ag 5.1 | M1 ag confirm inactive | M4 agonist ctr inactive
O=C(NCCCCNC(=O)c1c(F)c(F)c(F)c(F)c1F)c1c(F)c(F)c(F)c(F)c1F	none
O=C1C2=C(Nc3ccccc3SC2c2ccco2)c2ccccc21 (configuration not stated)	M1 ag active | M1 ag confirm inconclusive | M4 agonist ctr inactive
CCC(C)n1c(SCC(=O)NC(=O)Nc2ccc3c(c2)OCCO3)nc2ccccc2c1=O (configuration not stated)	none
N#CC1(c2ccccc2)CCCN1C(=O)c1ccc(Br)o1 (configuration not stated)	none
O=C(CN(Cc1ccc(F)cc1)C(=O)Cn1nnc2ccccc21)NCC1CCCO1 (configuration not stated)	none
CC1CN(c2nc3ccccc3nc2C(C#N)C(=O)NC2CCCCC2)CC(C)O1 (configuration not stated)	M1 ag 41 | M1 ag confirm -31 | M4 agonist ctr inactive
COc1ccccc1N1CCN(c2ncnc3nc[nH]c23)CC1	M1 ag 3 | M1 ag confirm inconclusive | M4 agonist ctr inactive
COc1ccc2cc(C(=O)NCc3ccco3)c(=Nc3ccc(C(=O)O)cc3)oc2c1	M1 ag 2.7, HEK293 NFkB inh 48 | M1 ag confirm inconclusive | M4 agonist ctr inactive
Cc1ccc(SC/C(O)=C(\C#N)c2nc3ccccc3s2)cc1	M1 ag 3.3 | M1 ag confirm inactive | M4 agonist ctr inactive
COC(=O)Cc1cc(=O)[nH]c(/N=C(/NC(=O)c2ccccc2)Nc2ccccc2C)n1	none
COC(=O)c1ccccc1NC(=O)C1CCCN(S(=O)(=O)c2ccc(F)cc2)C1 (configuration not stated)	M1 ag 5.5 | M1 ag confirm inactive | M4 agonist ctr inactive
Cc1cc(C)nc(SCC(=O)NCc2ccco2)n1	M1 ag 2.4 | M1 ag confirm -22 | M4 agonist ctr inactive
CCN(CC(=O)Nc1ccc2c(c1)OCCO2)c1nc(-c2cccnc2)nc2ccccc12	M1 ag 7.3 | M1 ag confirm -28 | M4 agonist ctr inconclusive
Nc1nnc(SCc2cccnc2)s1	none
COc1ccc(CCNC2=NCC(C)S2)cc1 (configuration not stated)	M1 ag 31 | M1 ag confirm inactive | M4 agonist ctr inconclusive
